The nature of assay [1]: (§1) Selectivity ratio of Kd for displacement of fluorescent tracer 5-(3-(4-((1S,5S,6S)-10-(3,5-dichlorophenylsulfonyl)-2-oxo-3-(pyridin-3-ylmethyl)-3,10-diazabicyclo[4.3.1]decan-5-yl)-1H-1,2,3-triazol-1-yl)propylcarbamoyl)-2-(6-(dimethylamino)-3-(dimethyliminio)-3H-xanthen-9-yl)benzoate from recombinant full length C-terminal FLAG-tagged FJBP12 to Kd for displacement of fluorescent tracer 5-(3-(4-((1S,5S,6S)-10-(3,5-dichlorophenylsulfonyl)-2-oxo-3-(pyridin-3-ylmethyl)-3,10-diazabicyclo[4.3.1]decan-5-yl)-1H-1,2,3-triazol-1-yl)propylcarbamoyl)-2-(6-(dimethylamino)-3-(dimethyliminio)-3H-xanthen-9-yl)benzoate from recombinant full length C-terminal FLAG-tagged FKBP51 (unknown origin).

The target in assay [2] is Peptidyl-prolyl cis-trans isomerase FKBP1A (Homo sapiens, UniProt P62942). Kind of assay: Displacement of fluorescent tracer 5-(3-(4-((1S,5S,6S)-10-(3,5-dichlorophenylsulfonyl)-2-oxo-3-(pyridin-3-ylmethyl)-3,10-diazabicyclo[4.3.1]decan-5-yl)-1H-1,2,3-triazol-1-yl)propylcarbamoyl)-2-(6-(dimethylamino)-3-(dimethyliminio)-3H-xanthen-9-yl)benzoate from recombinant full length C-terminal FLAG-tagged FKBP12 (unknown origin) expressed in Escherichia coli BL21 ([…]) cells incubated for 30 mins by fluorescence polarisation competition binding assay. An outline of the steps: (§2)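 Competitive FP in 150 mM NaCl, 20 mM HEPES pH 8.0, 0.002% Triton X-100. Ligand 1:1 serially diluted in DMSO and premixed with fluorescent tracer, tracer working solution 11.9 nM (FKBP12.6, 51FK1, 52FK1) or 5.95 nM (FKBP12) before final 10-fold dilution into protein. 30 min at room temperature, read at ex/em 535/590 nm. Weighted SD from at least two independent runs.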
Peptidyl-prolyl cis-trans isomerase FKBP1A, sequence (P62942 whole entry): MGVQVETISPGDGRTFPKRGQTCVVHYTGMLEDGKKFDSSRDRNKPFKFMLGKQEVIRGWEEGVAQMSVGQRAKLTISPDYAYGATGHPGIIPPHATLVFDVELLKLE

Assay [3] in a line: as §1, with “FKBP52 (unknown origin)” for “FJBP12”.
Assay [4] concerns the target T1, Peptidyl-prolyl cis-trans isomerase FKBP4 (Homo sapiens, UniProt Q02790).
T1 sequence (Q02790 whole entry): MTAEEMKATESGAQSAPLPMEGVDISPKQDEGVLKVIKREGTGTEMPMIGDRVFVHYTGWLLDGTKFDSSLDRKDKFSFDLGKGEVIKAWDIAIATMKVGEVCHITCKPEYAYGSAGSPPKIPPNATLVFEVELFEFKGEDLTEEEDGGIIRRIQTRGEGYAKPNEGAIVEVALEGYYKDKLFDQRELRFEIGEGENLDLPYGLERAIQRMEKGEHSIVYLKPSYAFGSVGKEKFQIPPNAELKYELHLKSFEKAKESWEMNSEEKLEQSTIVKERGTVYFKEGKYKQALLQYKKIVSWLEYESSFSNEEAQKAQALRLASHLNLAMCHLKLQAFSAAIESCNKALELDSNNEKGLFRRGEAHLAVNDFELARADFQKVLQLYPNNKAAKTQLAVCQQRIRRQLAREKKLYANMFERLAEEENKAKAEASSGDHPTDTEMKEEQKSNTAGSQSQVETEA
Kind of assay: Displacement of fluorescent tracer 5-(3-(4-((1S,5S,6S)-10-(3,5-dichlorophenylsulfonyl)-2-oxo-3-(pyridin-3-ylmethyl)-3,10-diazabicyclo[4.3.1]decan-5-yl)-1H-1,2,3-triazol-1-yl)propylcarbamoyl)-2-(6-(dimethylamino)-3-(dimethyliminio)-3H-xanthen-9-yl)benzoate from recombinant full length C-terminal FLAG-tagged FKBP52 (unknown origin) expressed in Escherichia coli BL21 (DE3) cells incubated for 30 mins by fluorescence polarisation competition binding assay. An outline of the steps:
as §2

Assay [5] is described as follows: as §1, with “FKBP12.6 (unknown origin)” for “FJBP12”.
Assay [6] deals with Peptidyl-prolyl cis-trans isomerase FKBP1B (Homo sapiens, UniProt P68106). Kind of assay: Displacement of fluorescent tracer 5-(3-(4-((1S,5S,6S)-10-(3,5-dichlorophenylsulfonyl)-2-oxo-3-(pyridin-3-ylmethyl)-3,10-diazabicyclo[4.3.1]decan-5-yl)-1H-1,2,3-triazol-1-yl)propylcarbamoyl)-2-(6-(dimethylamino)-3-(dimethyliminio)-3H-xanthen-9-yl)benzoate from recombinant full length C-terminal FLAG-tagged FKBP12.6 (unknown origin) expressed in Escherichia coli BL21 (DE3) cells incubated for 30 mins by fluorescence polarisation competition assay. The method in brief:
as §2

For assay [7], the target named is T2, Peptidyl-prolyl cis-trans isomerase FKBP5 (Homo sapiens, UniProt Q13451).
T2 sequence (Q13451 whole entry): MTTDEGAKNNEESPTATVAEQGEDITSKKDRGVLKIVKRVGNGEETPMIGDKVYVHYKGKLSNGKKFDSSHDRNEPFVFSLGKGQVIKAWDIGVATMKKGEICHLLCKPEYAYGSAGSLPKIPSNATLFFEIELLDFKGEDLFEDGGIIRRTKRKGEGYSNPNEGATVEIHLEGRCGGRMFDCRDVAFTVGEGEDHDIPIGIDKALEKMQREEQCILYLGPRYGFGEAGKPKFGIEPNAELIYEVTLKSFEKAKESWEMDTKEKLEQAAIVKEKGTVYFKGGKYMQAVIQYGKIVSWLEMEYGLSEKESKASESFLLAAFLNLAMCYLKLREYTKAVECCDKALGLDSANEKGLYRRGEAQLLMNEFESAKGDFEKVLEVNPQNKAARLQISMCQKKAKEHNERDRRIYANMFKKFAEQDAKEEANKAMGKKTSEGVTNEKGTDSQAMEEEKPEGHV
The assay is described as follows: Displacement of fluorescent tracer 5-(3-(4-((1S,5S,6S)-10-(3,5-dichlorophenylsulfonyl)-2-oxo-3-(pyridin-3-ylmethyl)-3,10-diazabicyclo[4.3.1]decan-5-yl)-1H-1,2,3-triazol-1-yl)propylcarbamoyl)-2-(6-(dimethylamino)-3-(dimethyliminio)-3H-xanthen-9-yl)benzoate from recombinant full length C-terminal FLAG-tagged FKBP51 (unknown origin) expressed in Escherichia coli BL21 (DE3) cells incubated for 30 mins by fluorescence polarisation competition binding assay.

Peptidyl-prolyl cis-trans isomerase FKBP1B, sequence (P68106 whole entry): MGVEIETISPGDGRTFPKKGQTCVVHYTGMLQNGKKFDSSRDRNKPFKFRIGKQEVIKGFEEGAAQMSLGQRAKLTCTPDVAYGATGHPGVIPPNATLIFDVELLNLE

Consider `COc1ccc(CC[C@H]2OC(=O)[C@@H]3CCCCN3C(=O)[C@@H](C3CCCCC3)c3cc(OC)c(c(OC)c3)OCC/C=C/COc3cccc2c3)cc1OC`, for which the Selectivity ratio is 6.8 in assay [1], above 67 in assay [3] and 7.2 in assay [5]. Further, the Kd in assay [2] is 1.01 µM; in assay [4], above 10 µM; in assay [6] it was 1.07 µM; in assay [7], 0.149 µM.
As to `COc1ccc(CC[C@H]2OC(=O)[C@@H]3CCCCN3C(=O)[C@@H](C3CCCCC3)c3cc(OC)c(OC)c(c3)OCCOCC(=O)CCOc3cccc2c3)cc1OC`, the Selectivity ratio in assay [1] turned out to be 2.2; in assay [3], 138; in assay [5], 1.9. Besides, the Kd in assay [2] came to 0.062 µM; in assay [4], 3.88 µM; in assay [6] it was 0.053 µM; in assay [7] it was 0.028 µM.
Turning to `COc1ccc(CC[C@H]2OC(=O)[C@@H]3CCCCN3C(=O)[C@@H](C3CCCCC3)c3cc(OC)c(c(OC)c3)OCCCOC/C=C/COc3cccc2c3)cc1OC`, the Selectivity ratio was 7 in assay [1], above 119 in assay [3] and 3.9 in assay [5]. Moreover, the Kd in assay [2] was 0.595 µM; in assay [4], above 10 µM; in assay [6] it was 0.335 µM; in assay [7] it was 0.084 µM.
Turning to `COc1ccc(CC[C@H]2OC(=O)[C@@H]3CCCCN3C(=O)[C@@H](C3CCCCC3)c3cc(OC)c(OC)c(c3)OCCOC/C=C\COc3cccc2c3)cc1OC`, the Selectivity ratio is 2.5 in assay [1], above 73 in assay [3] and 2.2 in assay [5]. Also, the Kd in assay [2] is 0.345 µM; in assay [4], above 10 µM; in assay [6], 0.301 µM; in assay [7], 0.137 µM.
Take `COc1ccc(CC[C@H]2OC(=O)[C@@H]3CCCCN3C(=O)[C@@H](C3CCCCC3)c3cc(OC)c(OC)c(c3)OCCOC/C=C/COc3cccc2c3)cc1OC`: the values for the Selectivity ratio in assay [1], in assay [3] and in assay [5] were 3.1, above 161 and 1.7, respectively. Also, the Kd in assay [2] is 0.192 µM; in assay [4], above 10 µM; in assay [6], 0.105 µM; in assay [7], 0.062 µM.
Regarding `COc1ccc(CC[C@H]2OC(=O)[C@@H]3CCCCN3C(=O)[C@@H](C3CCCCC3)c3cc(OC)c(OC)c(c3)OCCCOC/C=C\COc3cccc2c3)cc1OC`, the figures for the Selectivity ratio in assay [1], in assay [3] and in assay [5] were 3.4, above 69 and 2.3, respectively. For the same compound, the Kd was 0.494 µM in assay [2], above 10 µM in assay [4], 0.352 µM in assay [6] and 0.144 µM in assay [7].
Take `COc1ccc(CC[C@H]2OC(=O)[C@@H]3CCCCN3C(=O)[C@@H](C3CCCCC3)c3cc(OC)c(c(OC)c3)OCCCOCCCCOc3cccc2c3)cc1OC`: the Selectivity ratio is 6.4 in assay [1], above 133 in assay [3] and 3.7 in assay [5]. Moreover, the Kd in assay [2] was 0.484 µM; in assay [4], above 10 µM; in assay [6], 0.277 µM; in assay [7] it was 0.075 µM.
On to `COc1ccc(CC[C@H]2OC(=O)[C@@H]3CCCCN3C(=O)[C@@H](C3CCCCC3)c3cc(OC)c(OC)c(c3)OCCCOCCCCOc3cccc2c3)cc1OC`, for which the results for the Selectivity ratio in assay [1], in assay [3] and in assay [5] were 3.4, above 97 and 2.2, respectively. The Kd is 0.354 µM in assay [2], above 10 µM in assay [4], 0.227 µM in assay [6] and 0.103 µM in assay [7].
As for `COc1ccc(CC[C@H]2OC(=O)[C@@H]3CCCCN3C(=O)[C@@H](C3CCCCC3)c3cc(OC)c(OC)c(c3)OCCOCCCCOc3cccc2c3)cc1OC`, the Selectivity ratio in assay [1] is 2.2; in assay [3], above 164; in assay [5], 1.9. In addition, the Kd in assay [2] is 0.135 µM; in assay [4] it was above 10 µM; in assay [6], 0.115 µM; in assay [7], 0.061 µM.
Take `COc1ccc(CC[C@H]2OC(=O)[C@@H]3CCCCN3C(=O)[C@@H](C3CCCCC3)c3cc(OC)c(c(OC)c3)OCC(O)C(O)COc3cccc2c3)cc1OC` (mixture of isomers): the Selectivity ratio in assay [1] was determined as 6.5; in assay [3] it was 66.2; in assay [5] it was 7. Besides, the Kd in assay [2] came to 0.079 µM; in assay [4], 0.795 µM; in assay [6], 0.085 µM; in assay [7] it was 0.012 µM.
`COc1ccc(CC[C@H]2OC(=O)[C@@H]3CCCCN3C(=O)[C@@H](C3CCCCC3)c3cc(OC)c(c(OC)c3)OCCCCCOc3cccc2c3)cc1OC`: the Selectivity ratio in assay [1] is 12.5; in assay [3], above 84; in assay [5], 7.1. Further, the Kd is 1.49 µM in assay [2], above 10 µM in assay [4], 0.849 µM in assay [6] and 0.119 µM in assay [7].
For the compound `COc1cccc([C@@H](CCc2ccc(OC)c(OC)c2)OC(=O)[C@@H]2CCCCN2C(=O)[C@H](c2cc(OC)c(OC)c(OC)c2)C2CCCCC2)c1`, the Kd in assay [2] was 0.263 µM; in assay [4], above 10 µM; in assay [6], 0.203 µM; in assay [7] it was 0.083 µM.
Take `COc1ccc(CC[C@H]2OC(=O)[C@@H]3CCCCN3C(=O)[C@@H](C3CCCCC3)c3cc(OC)c(OC)c(c3)OCCCOc3cccc2c3)cc1OC`: the figures for the Selectivity ratio in assay [1], in assay [3] and in assay [5] were 4.2, above 188 and 1.3, respectively. Besides, the Kd in assay [2] was found to be 0.295 µM; in assay [4], 13.2 µM; in assay [6], 0.094 µM; in assay [7], 0.07 µM.
In the case of `COc1ccc(CC[C@H]2OC(=O)[C@@H]3CCCCN3C(=O)[C@@H](C3CCCCC3)c3cc(OC)c(c(OC)c3)OCCOC/C=C/COc3cccc2c3)cc1OC`, the figures for the Kd in assay [2], in assay [4] and in assay [6] were 1.01 µM, above 10 µM and 0.715 µM, respectively.
The matching figures for `COc1ccc(CC[C@H]2OC(=O)[C@@H]3CCCCN3C(=O)[C@@H](C3CCCCC3)c3cc(OC)c(c(OC)c3)OCCOC/C=C\COc3cccc2c3)cc1OC`: 0.798 µM, above 10 µM and 0.344 µM.

The record behind these values is ChEMBL document CHEMBL4834405, “Structure-Based Design of High-Affinity Macrocyclic FKBP51 Inhibitors” (J Med Chem, 2021).
